# From PubChem
# Compounds with a hit are over-represented: about 12% of the library has one in this group of screens.
# CHOP inhibitor = inhibitors of CHOP promoter induction, primary screen, cell-based, unfolded protein response, luciferase reporter | CHO-K1 CHOP-promoter luciferase, tunicamycin-induced, 15-18 h | inhibition, % at 10 µM | hit rate 3.8% among 220,000 | AID 2732, 2010;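 active = compounds that reduced the stress-induced luciferase reporter signal by more than about 70% of percent inhibition, limit read from the data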
# PKD1 kinase inh = inhibitors of human PKD1 kinase, biochemical, fluorescence polarization; Serine/threonine-protein kinase D1 (Homo sapiens), Q15139; PKD1 kinase fluorescence polarization assay; inhibition, % (concentration not given with the values); hit rate 0.056% among 200,000
# Arbovirus inh = antivirals against arbovirus infection, primary screen, cell-based, full library, 10K replicate subset; arbovirus infection cell-based antiviral screen; inhibition, % at 10 µM; hit rate 0.37% among 200,000; in the data active = inhibition above about 30%
# Rad51 HR inh = human RAD51 strand exchange inhibitors, primary screen, biochemical, fluorescence | inhibition, % at 10 µM | hRad51 DNA strand exchange, fluorescence dequenching | hit rate 0.085% among 200,000 | DNA repair protein RAD51 homolog 1 (Homo sapiens), Q06609;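 active = inhibition above 40% at the single screening dose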
# Target sequence (Q06609 whole entry, looked up): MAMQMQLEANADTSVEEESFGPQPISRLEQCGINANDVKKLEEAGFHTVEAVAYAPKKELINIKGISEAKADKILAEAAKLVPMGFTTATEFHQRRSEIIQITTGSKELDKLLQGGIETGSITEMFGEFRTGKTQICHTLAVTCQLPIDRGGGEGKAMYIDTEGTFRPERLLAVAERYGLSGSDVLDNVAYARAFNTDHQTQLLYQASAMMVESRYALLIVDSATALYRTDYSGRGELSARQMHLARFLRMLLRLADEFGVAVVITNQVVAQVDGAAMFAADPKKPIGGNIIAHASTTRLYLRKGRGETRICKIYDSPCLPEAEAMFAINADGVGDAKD
#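 Read-out basis: percent inhibition relative to plate controls and blanks / Assay system: human Rad51 nucleoprotein filaments preassembled on unlabelled ssDNA / Timing: filaments 15 min 37 °C, then compound 30 min / Control set: per-plate controls and blanks / Technique: fluorescence dequenching at 485/520 nm / Compound: 10 µM final, single point / Also added: Fluorescein- and BHQ1-tagged 47-mer duplex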
# Wee1 stabilizer = Wee1 degradation inhibitors, primary screen, cell-based, HeLa, Wee1K328M-luciferase, luminescence; Wee1-like protein kinase (Homo sapiens), P30291; HeLa Luc-Wee1K328M stability; 100% = proteasome inhibitor MG132 effect; reporter increase, % at 5 µM; hit rate 1.2% among 220,000;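 active = activation above the mean of all tested compounds plus 3 SD, set per screening run, cut at about 8.8% in these data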;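 note: cells exposed to compound for 20 h before luminescence read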
# Lmaj promast = Leishmania major promastigote growth inhibition, primary screen; Leishmania major promastigotes, resazurin fluorescence viability; AID 1063, 2008; inhibition, % at 10 µM; hit rate 9% among 200,000;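 note: promastigotes grown with compound for 44 hours at 28 °C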
# A number is an active result; n = inactive; x = no result given. Cut-off read from the data, not from the text of the source, unless noted: active = inhibition above about 50%; inactive = the rest.
SMILES,CHOP inhibitor,PKD1 kinase inh,Arbovirus inh,Rad51 HR inh,Wee1 stabilizer,Lmaj promast
Cc1cccc(-c2cc3nc4c(c(NCc5ccco5)n3n2)CCCC4)c1,n,n,n,n,n,67.3
Cc1ccc(S(=O)(=O)NCCSc2nnnn2-c2cc(C)ccc2C)cc1,n,n,n,n,n,100
CC(C)c1ccccc1NC(=O)COC(=O)/C=C/c1cccc([N+](=O)[O-])c1,n,n,n,n,n,n
O=C(COC(=O)C1CC(=O)N(Cc2ccccc2)C1)c1ccc(F)cc1 (stereo not drawn),n,n,n,n,n,n
NC(=O)c1nsc(C(=O)N(c2ccccc2)C(C(=O)NCC2CCCO2)c2cccs2)c1N (stereo not drawn),n,n,n,n,n,72.9
CCOc1ccccc1NC(=O)/C=C/C(N)=O,n,n,n,n,n,100
COCCNC(=O)CSc1nnc(-c2ccccc2F)n1Cc1ccccc1,n,n,n,n,n,n
Cc1onc(-c2ccccc2)c1-c1nnc(-c2ccccc2C(F)(F)F)o1,n,x,x,n,n,x
O=C(OC1C2CCC1C1CN(CCc3ccccc3)CC12)c1ccccc1 (stereo not drawn),n,n,n,x,n,51
Fc1cccc(CN2CCN(c3nc4nonc4nc3NC3CC3)CC2)c1,n,n,n,n,n,n
O=C1NC(c2ccccc2)=C(c2ccc3ccccc3n2)C(c2ccc(F)cc2)N1 (stereo not drawn),n,n,n,x,n,n
O=C(Nc1cccc(C(F)(F)F)c1)c1cc2ncc(Br)cn2n1,79,n,n,n,n,n
CCOC(=O)c1ccccc1NC(=O)c1cccc(F)c1,74.2,n,n,x,n,n
Cc1ccc(OCCSCc2nnc(NC(=O)Nc3cccc(Cl)c3)s2)cc1,83,n,38,x,n,n
COc1ccc(-c2[nH]ncc2Oc2ccccc2OC)c(O)c1,n,n,n,n,n,n
CC1CN(S(=O)(=O)c2ccc(C(=O)Nc3nnc(-c4ccc5c(c4)CCCC5)o3)cc2)CC(C)O1 (stereo not drawn),104.5,n,n,n,n,98.7
Cc1ccc(SCc2nc3ncccn3c2Br)cc1,n,x,x,n,n,x
Cc1sc2nc(N3CCOCC3)[nH]c(=O)c2c1-c1ccccc1,n,n,n,n,n,n
CC(C)(C)n1nnnc1C(c1cccc(C#N)c1)N1CCCCCC1 (stereo not drawn),n,n,n,n,n,n
O=C(N/N=C/c1ccc([N+](=O)[O-])o1)c1cc(-c2ccncc2)nc2ccccc12,n,n,n,n,n,99
CCOC(=O)C1=C(C)C(c2ccccc2OC)NC(=S)N1 (stereo not drawn),n,n,n,n,n,n
Cc1ccc(/C=C2\CCCC3=C2NC(=S)NC3c2ccc(C)cc2)cc1 (stereo not drawn),n,n,n,n,n,n
CCOC(=O)c1ccc(Nc2cc(C)nc(-c3ccccc3O)n2)cc1,n,n,n,n,n,n
CCOC(=O)c1ccccc1NC(=O)c1ccc(F)cc1,n,n,n,n,n,n
COc1cc(/C=N/NC(=S)Nc2cccc(S(=O)(=O)N(C)C)c2)ccc1O,n,n,n,x,n,67
SMILES,CHOP inhibitor,PKD1 kinase inh,Arbovirus inh,Rad51 HR inh,Wee1 stabilizer,Lmaj promast
COc1ccc(S(=O)(=O)N(C)CC(=O)N2CCN(C)CC2)cc1C,n,n,n,n,n,n
N#Cc1c(-c2ccccc2)no[n+]1[O-],n,x,x,x,x,x
O=C(NCc1ccccc1)N1CCOCC1,n,x,x,n,n,x
O=C(Nc1ccccc1)Nc1ccc(Oc2cccnc2)nc1,n,x,x,n,n,x
COc1ccccc1NC(=S)N(CCCN1CCOCC1)Cc1cccs1,n,n,n,n,n,n
Fc1cccc(NC(=S)NCc2ccccn2)c1,n,n,n,n,n,63
CCOc1ccc(-n2nnnc2-c2nc3ccccc3s2)cc1,n,n,n,n,n,n
CCOc1ccccc1-c1cc(C(=O)N/N=C/c2ccc3c(c2)OCO3)c2ccccc2n1,n,n,n,n,n,50.7
COc1cc(C)c(Cl)cc1S(=O)(=O)NCCCN1CCOCC1,n,n,n,n,n,86
Cc1cc(C)cc(NC(=O)CCN2CCCC2)c1,n,n,n,n,n,n
O=C(CSc1ncn[nH]1)Nc1nc(-c2ccccc2)ns1,n,n,41,n,n,n
CO/N=C/c1cccn1-c1nccc(N(C)C)c1C#N,n,n,n,n,n,n
COc1ccccc1/C=C1\CCCC2=C1Nc1nnnn1C2c1ccccc1OC (stereo not drawn),84,n,n,n,n,79
CCOc1ccc(-c2c(C)n([O-])c3c([n+]2=O)CCCCC3)cc1,n,n,n,n,8.9,n
CCOC(=O)c1cc(-c2ccc(F)cc2)n(CC(=O)NCc2cccnc2)c1C,n,n,n,n,n,n
COc1cccc(CC2(CO)CCCN(Cc3ccc(CN4CCCCC4)s3)C2)c1 (stereo not drawn),n,n,n,n,n,77.2
Cc1ccc(NC(=O)CS(=O)CC(=O)NC2CCN(Cc3ccccc3)CC2)c(C)c1 (stereo not drawn),n,n,n,n,n,n
Cc1ccc(CNS(=O)(=O)N(C)C)cc1,n,n,n,n,n,n
CCCc1nc2ccccc2[nH]1,n,n,n,n,n,n
COc1cccc(CC2(CO)CCCN(Cc3cnn(-c4ccccc4)c3)C2)c1 (stereo not drawn),n,n,n,n,n,90.0
CC1CCCC(NC(=O)COC(=O)[C@@H](NC(=O)c2ccco2)C(C)C)C1C (stereo partly drawn),n,n,n,x,n,n
CCCCCn1c(=O)[nH]c2cc(C(=O)NCc3ccc4c(c3)OCO4)ccc2c1=O,n,n,n,n,n,n
Cc1ccc(S(=O)(=O)N(CC(=O)Nc2cccc(N(C)S(C)(=O)=O)c2)c2ccc(Cl)c(Cl)c2)cc1,n,n,n,n,n,67
S=C(NCc1ccccn1)Nc1ccc(Cl)cc1,n,n,n,n,n,n
CC(C)CC(NS(=O)(=O)c1ccc2c(c1)oc(=O)n2C)C(=O)N1CC=C(c2ccccc2)CC1 (stereo not drawn),n,n,n,n,n,86
O=C(COc1ccc(C(=O)c2ccccc2)cc1)NC1CCCCCC1,n,n,n,n,n,62
